In publication PMC3086766 (Bioconjugate chemistry, 2011):
Where “and” joins values, the source holds several entries; their conditions need not be identical. Identical values can stand only once.

What was measured:
male ICR mice = test: In-vivo biodistribution study in mice; set-up: species or system mouse; conditions: for Blood uptake / Bone uptake / Brain uptake / Heart uptake / Kidney uptake / Liver uptake / Lung uptake / Muscle uptake / Pancreas uptake / Skin uptake / Spleen uptake: iv tail vein; for in vivo de-fluorination (from bone (femur) values): within 30 min post injection
Procedure, shortened: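 Normal male ICR mice (20–25 g), 6 per group, under isoflurane (1–2%, 1 L oxygen/min). Each received 25 μCi radiotracer in 0.15 mL saline via lateral tail vein. Killed by cardiac excision under anesthesia at 2 and 30 min. Organs weighed and gamma-counted. Percent dose per gram calculated against counts of 1.0% of initial dose, taken from 100-fold diluted injectate aliquots.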

[1] = target: AD plaques (β-amyloid plaques) in human brain tissue homogenates (Homo sapiens, UniProt P05067); test: In vitro competition binding assay against [18F]-AV-45 in AD brain homogenates
Chain of AD plaques (β-amyloid plaques) in human brain tissue homogenates (P05067 672-713 limits assumed): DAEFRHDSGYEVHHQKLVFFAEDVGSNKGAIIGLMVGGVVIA
Procedure, shortened: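 Gray matter from human Alzheimer's brain sections with plaques, homogenized in PBS pH 7.2 (20–50 μg per tube). Incubated with [18F]-AV-45 and competitor (10−5–10−10 M, serially diluted in PBS with 0.1% BSA) in 1 mL final, 37 °C for 120 min. IMPY 600 nM defined nonspecific binding. Bound and free separated by vacuum filtration. Ki by nonlinear regression; n = 5–6.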

Blood uptake (male ICR mice; 2 min post injection) | Bone uptake (male ICR mice; 2 min post injection) | Heart uptake (male ICR mice; 2 min post injection) | Kidney uptake (male ICR mice; 2 min post injection) | Liver uptake (male ICR mice; 2 min post injection) | Lung uptake (male ICR mice; 2 min post injection) | Muscle uptake (male ICR mice; 2 min post injection) | Pancreas uptake (male ICR mice; 2 min post injection) | Skin uptake (male ICR mice; 2 min post injection) | Spleen uptake (male ICR mice; 2 min post injection) | Blood uptake (male ICR mice; 30 min post injection) | Bone uptake (male ICR mice; 30 min post injection) | Heart uptake (male ICR mice; 30 min post injection) | Kidney uptake (male ICR mice; 30 min post injection) | Liver uptake (male ICR mice; 30 min post injection) | Lung uptake (male ICR mice; 30 min post injection) | Muscle uptake (male ICR mice; 30 min post injection) | Pancreas uptake (male ICR mice; 30 min post injection) | Compound | Brain uptake (male ICR mice; 2 min post injection) | Brain uptake (male ICR mice; 30 min post injection) | other results
4.19 ± 1.04 % dose/gram | 1.76 ± 0.31 % dose/gram | 12.3 ± 1.79 % dose/gram | 15.4 ± 3.54 % dose/gram | 29.4 ± 5.09 % dose/gram | 3.70 ± 1.06 % dose/gram | 1.42 ± 0.46 % dose/gram | 3.32 ± 0.58 % dose/gram | 1.14 ± 0.44 % dose/gram | 3.11 ± 0.45 % dose/gram | 2.81 ± 0.22 % dose/gram | 1.62 ± 0.10 % dose/gram | 4.17 ± 0.61 % dose/gram | 7.78 ± 0.85 % dose/gram | 10.9 ± 1.17 % dose/gram | 2.43 ± 0.33 % dose/gram | 2.01 ± 0.21 % dose/gram | 2.22 ± 0.23 % dose/gram | CNc1ccc(/C=C/c2ccc(OCCOCCOCCOCCOCCOCCNC(=O)CO/N=C/c3ccc(OCCOCCOCCF)nc3)nc2)cc1 [[^18F]24, 2-((E)-(6-(2-(2-(2-fluoroethoxy)ethoxy)ethoxy)pyridin-3-yl)methyleneaminooxy)-N-(17-(5-((E)-4-(methylamino)styryl)pyridin-2-yloxy)-3,6,9,12,15-pentaoxaheptadecyl)acetamide] | 0.48 % dose/gram and 0.48 ± 0.12 % dose/gram | 0.92 % dose/gram and 0.92 ± 0.11 % dose/gram | Skin uptake (male ICR mice; 30 min post injection): 1.78 ± 0.13 % dose/gram; Spleen uptake (male ICR mice; 30 min post injection): 1.63 ± 0.19 % dose/gram; in vivo de-fluorination (from bone (femur) values) (male ICR mice): very little de-fluorination
9.34 ± 1.37 % dose/gram | 2.00 ± 0.33 % dose/gram | 13.1 ± 3.08 % dose/gram | 14.1 ± 2.85 % dose/gram | 22.2 ± 3.99 % dose/gram | 7.09 ± 1.37 % dose/gram | 1.32 ± 0.50 % dose/gram | 5.13 ± 1.08 % dose/gram | 0.79 ± 0.20 % dose/gram | 4.81 ± 1.18 % dose/gram | 4.94 ± 0.91 % dose/gram | 2.27 ± 0.41 % dose/gram | 3.72 ± 0.84 % dose/gram | 6.83 ± 1.93 % dose/gram | 19.1 ± 3.65 % dose/gram | 3.53 ± 0.38 % dose/gram | 1.56 ± 0.27 % dose/gram | 2.28 ± 0.48 % dose/gram | CNc1ccc(/C=C/c2ccc(OCCOCCOCCNC(=O)CO/N=C/c3ccc(OCCOCCOCCF)nc3)nc2)cc1 [[^18F]23, 2-((E)-(6-(2-(2-(2-fluoroethoxy)ethoxy)ethoxy)pyridin-3-yl)methyleneaminooxy)-N-(2-(2-(2-(5-((E)-4-(methylamino)styryl)pyridin-2-yloxy)ethoxy)ethoxy)ethyl)acetamide] | 1.69 % dose/gram and 1.69 ± 0.44 % dose/gram | 0.96 ± 0.16 % dose/gram | Ki [1]: 11.8 ± 3.06 nM; Skin uptake (male ICR mice; 30 min post injection): 1.50 ± 0.25 % dose/gram; Spleen uptake (male ICR mice; 30 min post injection): 3.57 ± 0.68 % dose/gram; in vivo de-fluorination (from bone (femur) values) (male ICR mice): very little de-fluorination
